We go through eleven molecules from ChEMBL document CHEMBL1143060, “Synthesis and pharmacological investigation of novel 4-benzyl-1-substituted-4H-[1,2,4]triazolo[4,3-a]quinazolin-5-ones as new class of H1-antihistaminic agents” (2007).

Type in all cases: functional
One assay has as its system Cavia porcellus. The assay can be described thus: Antihistaminic activity in Dunkin-Hartley guinea pig assessed as protection against histamine-induced bronchospasm at 10 mg/kg, po. The essentials: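 Male Dunkin Hartley guinea pigs (250–300 g), fasted 12 h, six per group, dosed orally at 10 mg/kg in 1% CMC. They were then challenged in a closed transparent cage with nebulized histamine aerosol (0.2% aqueous histamine acid chloride, 3 ml). Preconvulsion onset time was recorded, and animals stable >6 min counted as protected. Mean preconvulsion time versus control was expressed as percent protection.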

Assay [1] deals with Mus musculus. The assay can be described thus: Sedative-hypnotic activity in Swiss Albino mouse assessed as reduction of locomotor activity at 5 mg/kg, po after 2 hrs. More on the design: scale not given: the % may be the effect or the level left. Summed up: (§1)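 Locomotor activity was scored at 1, 2 and 3 h after dosing, and percent reduction in locomotor activity was calculated. Significance versus control was tested by Student's t test. Animals were housed at 45–55% relative humidity on a 12 h light/dark cycle, fed standard feed, and acclimatized for one week before use.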

For assay [2], the system named is Mus musculus. The experiment in a line: Sedative-hypnotic activity in Swiss Albino mouse assessed as reduction of locomotor activity at 5 mg/kg, po after 3 hrs. More on the design: scale not given: the % may be the effect or the level left. Summed up: as §1
Assay [3] has as its system Mus musculus. The assay can be described thus: Sedative-hypnotic activity in Swiss Albino mouse assessed as reduction of locomotor activity at 5 mg/kg, po after 1 hrs. More on the design: scale not given: the % may be the effect or the level left. Summed up:
as §1

As to `O=c1c2ccccc2n2c(CCl)nnc2n1Cc1ccccc1`, the Activity in the assay with Cavia porcellus is recorded as 72.96%; in the assay with Mus musculus [1], 7%; in the assay on Mus musculus [2], 4%; in the assay on Mus musculus [3] it was 5%.
On to `O=c1c2ccccc2n2c(CN3CCOCC3)nnc2n1Cc1ccccc1`, for which the Activity in the assay with Cavia porcellus was found to be 74.1%; with Mus musculus [1], 13%; with Mus musculus [2] it was 6%; with Mus musculus [3] it was 7%.
As to `O=c1c2ccccc2n2cnnc2n1Cc1ccccc1`, the Activity in the assay with Cavia porcellus is 73.99%; in the assay on Mus musculus [1], 9%; in the assay on Mus musculus [2], 4%; in the assay with Mus musculus [3], 6%.
For the molecule `CN1CCN(Cc2nnc3n(Cc4ccccc4)c(=O)c4ccccc4n23)CC1`, the Activity is recorded as 74.83% in the assay on Cavia porcellus, 17% with Mus musculus [1], 7% in the assay on Mus musculus [2] and 8% in the assay on Mus musculus [3].
`O=c1c2ccccc2n2c(CN3CCNCC3)nnc2n1Cc1ccccc1`: the Activity with Cavia porcellus came to 74.44%; in the assay with Mus musculus [1], 14%; in the assay with Mus musculus [2] it was 8%; in the assay on Mus musculus [3], 6%.
The like results for `Cc1nnc2n(Cc3ccccc3)c(=O)c3ccccc3n12` were, in that order, 76.08%, 11%, 6% and 6%.
For `CCc1nnc2n(Cc3ccccc3)c(=O)c3ccccc3n12`, the Activity in the assay on Cavia porcellus is reported as 74.39%; in the assay with Mus musculus [1] it was 12%; with Mus musculus [2] it was 9%; in the assay on Mus musculus [3] it was 7%.
`O=c1c2ccccc2n2c(CN3CCCC3)nnc2n1Cc1ccccc1`: the Activity in the assay on Cavia porcellus is on record as 73.69%; in the assay on Mus musculus [1], 12%; with Mus musculus [2] it was 8%; in the assay with Mus musculus [3], 8%.
As for `CN(C)CC[C@@H](c1ccccc1)c1ccccn1.O=C(O)/C=C\C(=O)O` [PHENIRAMINE MALEATE], the Activity with Cavia porcellus is given as 71%; with Mus musculus [1], 32%; in the assay on Mus musculus [2] it was 22%; in the assay with Mus musculus [3] it was 37%.
For `O=c1c2ccccc2n2c(CN3CCCCC3)nnc2n1Cc1ccccc1`, the Activity in the assay with Cavia porcellus amounted to 73.93%; with Mus musculus [1], 15%; in the assay with Mus musculus [2], 8%; in the assay with Mus musculus [3], 9%.
As for `CCCc1nnc2n(Cc3ccccc3)c(=O)c3ccccc3n12`, the Activity was 73.87% in the assay on Cavia porcellus, 15% with Mus musculus [1], 11% with Mus musculus [2] and 9% with Mus musculus [3].
